Assay results: the EternaBench riboswitch data

Test system: MS2 coat protein
Assay: apparent Kd, MS2 coat protein; higher = weaker binding; RNA-MaP array; FMN 200 µM where present
Procedure, shortened: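 Green signal was scaled to red-channel RNA signal and control-cluster median Fmax, and the apparent Kd was taken as the median of filtered per-cluster binding-curve fits. The binding series used SNAP-549-labelled MS2 coat protein from 0.7 or 1.5 nM, doubling to 3 µM, on designs transcribed by stalled E. coli RNA polymerase on Illumina sequencing-chip clusters. Each series ran without and then with constant ligand in 100 mM Tris-HCl pH 7.5, 80 mM KCl, 4 mM MgCl2, BSA, DTT, yeast tRNA and Tween-20.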

[1] = designed as: OFF switch for flavin mononucleotide, no ligand
[2] = ligand present: flavin mononucleotide, designed as: OFF switch for flavin mononucleotide
[3] = designed as: ON switch for flavin mononucleotide, no ligand
[4] = ligand present: flavin mononucleotide, designed as: ON switch for flavin mononucleotide

| Sequence | apparent Kd [1] [nM] | apparent Kd [2] [nM] | apparent Kd [3] [nM] | apparent Kd [4] [nM] |
| --- | --- | --- | --- | --- |
| CCUCGACAUGAGGAUCACCCAUGUCAGGAUAUUGUGUAUCGGGUUUUUUACCGAAAGGCGAGAAGGGAUGUGUG | 16.9 | 23.1 |  |  |
| CCUCUACAUGAGGAUCACCCAUGUGAGGAUAUCUCGGAGCAGCCACUUAAGGCACUCCAGAGAAGGCACGUGUA | 18 | 25.7 |  |  |
| CCUGGAUCAUGAGGAUAUGGUACCUUAUUGGUACCAGAAGGCAUGUCUCUUGACAUGAGGAUCACCCAUGUAAUAAAUUCCAGG |  |  | 841 | 114 |
| CCUGUACAUGAGGAUCACCCAUGUUAGGAUAUCUCGCCGUCGGCUUGCCGACGGUAUUAGAGAAGGGACAAGGG | 32.3 | 37.6 |  |  |
| CCUUUAUAGAUCCAUUUUAACAACAUGAGGAUCACCCAUGUGCAGGAUAUCGAUUGUUUUACUUUCGAGAAGGGCAAAUUCAGC | 19.3 | 48.7 |  |  |
| CCUUUGAAGAUCCUGGUUUUCGACAUGAGGAUCACCCAUGUGCAGGAUAUCGUGCCAGUGCUGUGCGAGAAGGGCAGUCUCUGC | 17.1 | 18.9 |  |  |
| CCUUUUGUAUAAGGAUAUGUAACAAGGUAUAGAUCGGUAGAAUUUGUGCUUACAGAAGGUAUACAUGAGGAUCACCCAUGUCGA | 22.1 | 140 |  |  |
| CCUUUUGUAUAAGGAUAUGUAACAAGGUGUAGGUUUGUAGGACUUGCGCUUACAGAAGGUAUACAUGAGGAUCACCCAUGUCGA | 29.9 | 157 |  |  |
| CGACAGUACACAGGAUAUCCUCGACUUUGUCGAGGAGAAGGGUGUAAACAUGAGGAUCACCCAUGUAUACUGUCGAAAUAUAAU |  |  | 350 | 38.7 |
| CGACCCUAAACGAAAUUAUGCAGUCAGGAUAUACAUGAGGAUCACCCAUGUGCGUACCAACUCGUGUAGAAGGGACUUUUAGGG | 24.7 | 84.6 |  |  |
| CGAGAUCUUGAGAAGGCAUAAUAUAUAAUACCACAUGUUUACAUGAGGAUCACCCAUGUUUCCUAUGAGGAUAUCAGGAUUUCG | 20.9 | 17.1 |  |  |
| CGAGCUGCUGUGAGGAUAUACCUAUGGGUGCGUGGGUAGAAGGCACAUGAGGAUCACCCAUGUCCUGCAGCUCG | 255 | 344 |  |  |
| CGAGGGUGGGACCCACGCUUUCGACAUGAGGAUCACCCAUGUAAGGAUAUCGCGGCCUACCAUAGCGAGAAGGUACGUGCGGGU | 13 | 25.9 |  |  |
| CGAUAACAUAGUUAUCCGUAACGGACAUGAGGAUCACCCAUGUAGGAUAUGUUACUCAACGAGUAACAGAAGGACAUGAGUCUU | 38.2 | 324 |  |  |
| CGAUAAUAUAGUUAUCCGUAGCGAACAUGAGGAUCACCCAUGUAGGAUAUGUUACUAAACUAGUAACAGAAGGGCAUGAGUCUU | 32.1 | 74.5 |  |  |
| CGAUAGGACAGAGGAUAUACACAUGAGGAUCACCCAUGUGAUUACAACGCGAAAGCUCCAAACAUGUAGAAGGCUGUCCUAUCG | 18.1 | 21.1 |  |  |
| CGAUAGGACAGAGGAUAUACACAUGAGGAUCACCCAUGUGAUUACAACGCUUAAGCUUCAAACAUGUAGAAGGCUGUCCUAUCG | 10.8 | 19.4 |  |  |
| CGAUAUGAUGCAGGAUAUCUAUCUUGAAUGAGGAGAGAAGGGCAUAGGGAGACAUAAGCCUUAUUACAUGAGGAUCACCCAUGU | 12.9 | 12 |  |  |
| CGAUGACAAAGUCAUCGAAUACGAACAUGAGGAUCACCCAUGUAGGAUAUGCUACUCAAAGAGUAGCAGAAGGACAUGUGCCUU | 36.9 | 271 |  |  |
| CGAUGAGGAGUGAGGAUAUCGUGUUCGAAAGAACGUGAGAAGGCACAUGAGGAUCACCCAUGUGAAACUUGUCG | 17.1 | 23.9 |  |  |
| CGCAACUCAGAUCUUUUGAACAUGAGGAUCACCCAUGUAUUGAGAAGGAGCUGGAAGAGAGACAGCUAGGAUAUCAGAGUUGCG | 5.4 | 5.73 |  |  |

| Sequence | apparent Kd [1] [nM] | apparent Kd [2] [nM] | apparent Kd [3] [nM] | apparent Kd [4] [nM] |
| --- | --- | --- | --- | --- |
| CGCAACUCUUCACAUGUAAACAUGAGGAUCACCCAUGUAUUGAGAAGGAGGAAGAAGAGAGAUUCCUAGGAUAUCAGAGUUGCG | 6.42 | 5.84 |  |  |
| CGCAACUCUUCUCAUGUAAACAUGAGGAUCACCCAUGUAAUGAGAAGGAGGAAGAAGAGAGAUUCCUAGGAUAUCAGAGUUGCG | 5.41 | 5.52 |  |  |
| CGCAAGUAUACAUGAGGAUCACCCAUGUCAAUCAUGGUAUUCAGAAGGUACAAUUCAAUAUAUAGUAAGGAUAUGAAAUUUGCG |  |  | 107 | 112 |
| CGCAAGUCAGGAUAUUCGACUGGUAAAUCAGUGGAUCAGUAGGAGAAGGGACAUGAGGAUCACCCAUGUUUGUA | 27.8 | 30 |  |  |
| CGCACUAUACAUGAGGAUCACCCAUGUUAAUAUGAGAUAGUCAGAAGGCAUUGUUUGAGAAAUUAUGAGGAUAUGAAUAGUGCG |  |  | 100 | 23.7 |
| CGCAUGCGUAGAAUUAGCAGCUGACAGGAUAUGACAUGAGGAUCACCCAUGUGAAUUAAGAAGAGUCAGAAGGGUCACGAUGCG | 9.98 | 9.98 |  |  |
| CGCAUGCGUAGAAUUAGUUGCUGACAGGAUAUGACAUGAGGAUCACCCAUGUGAUUUAAGAAGAGUCAGAAGGGUCACGAUGCG | 10.7 | 15.1 |  |  |
| CGCUAAGAUGGGUCUAAUGGACCAUAGGAUAUGCUUGUACAUGAGGAUCACCCAUGUAAUAUUGUGCAGAAGGGUGGAUUUGCG |  |  | 26.4 | 19.6 |
| CGCUAAGAUGGGUUUAAUGGAGCAUAGGAUAUGCUUGUACAUGAGGAUCACCCAUGUAAUAUUGUGCAGAAGGGUGCAUUUGCG |  |  | 126 | 75.1 |
| CGCUACAGCCAGAAGGACAUGAGGAUCACCCAUGUAGGAUAUGGGAGACGCGGUCCAGUGUAGAGAAACUACGCUACUGUAGCG |  |  | 87.3 | 73.4 |
| CGCUACGUUUCGUAGCAGUGUCAUCGAGAAGGCCCUGACAUGAGGAUCACCCAUGUUAAAACACAGGAGGAUAUCGAUGAUACA |  |  | 4.39 | 4.56 |
| CGCUACGUUUCGUAGCAGUGUCAUCGAGAAGGCCCUGACAUGAGGAUCACCCAUGUUGUUACAUGGGAGGAUAUCGAUGAUACG |  |  | 13 | 5.4 |
| CGCUAGUCAGGAUAUACGCACAUGUCACCAGACGUGAAGGGACAUGAGGAUCACCCAUGUAGAAGGGACUAGCC | 98.5 | 246 |  |  |
| CGCUAUGACAUAGGAUAUUGAUACAUGAGGAUCACCCAUGUCAACCAUGAAGCUCGAAUUGUUGACAAGAAGGAUGUGGUAGCG |  |  | 157 | 72.9 |
| CGCUCAAGAGAGAAGGAUAGAGUCAGAAGGCGUUACAUGAGGAUCACCCAUGUUUUGUAUAGUAACGAGGAUAUGAAAUGAGCG | 19.7 | 15 |  |  |
| CGCUGAGGCGAGAAGGCACAAGAGUGGUGGCGGACAUGAGGAUCACCCAUGUGAGGAUAUCGCACUUGGCGGUGCCUAAAACUA | 344 | 39 |  |  |
| CGCUGUCACGCAGGAUAUGCAUUGGAUUACAAUGCAGAAGGGCGAUUACAUGAGGAUCACCCAUGUGUAGACAGUGAAGAAGAG |  |  | 300 | 42.3 |
| CGGAGCAUCGAGAAGGGCACAUGGACAACUAAACAUGAGGAUCACCCAUGUGCAGGAUAUCGAAAAUCAUGUGGCCUUGGCCGU | 15.9 | 155 |  |  |
| CGGAUGUCAGGAUAUCGUGCAUACAACGAAAGUUCUAUGUGCGAGAAGGGACAUGAGGAUCACCCAUGUUAACG | 59.5 | 250 |  |  |
| CGGCCGGGCCGAGGAUAUAAGUCUAGGACAUGAGGAUCACCCAUGUAUGUCUUAGAAGGCGGCCCGGCCAGCCUGUUACAGGCA |  |  | 31.2 | 5.85 |
